According to ChEMBL document CHEMBL4680102, “Design, Synthesis, and Biological Activity of Substrate Competitive SMYD2 Inhibitors” (J Med Chem, 2016):
In brackets after ≈: the same amount, converted by molar mass. Activity calls are given as the source filed them. No cut-off for these calls is given here.

Tests used:
[1] = target: T1, N-lysine methyltransferase SMYD2 (Homo sapiens, UniProt Q9NRG4); assay: Inhibition of SMYD2 (unknown origin)
[2] = Solubility of compound in 0.1 M phosphate buffer at pH 7.4 at 25 degC after 24 hrs; type: physicochemical
Method in brief: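 Solid sample shaken 24 h in 0.1 M phosphate buffer, pH 7.4, 25 °C.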

[3] = Unbound fraction in human plasma by equilibrium dialysis; type: ADME, cell-free
Method in brief: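 Human plasma, compound added from DMSO stock; fraction unbound (fu%) by equilibrium dialysis.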

[4] = target: T1, N-lysine methyltransferase SMYD2; assay: Inhibition of SMYD2 (unknown origin) expressed in human U2OS cells assessed as reduction in monomethylated p53 levels incubated for 24 hrs by immunofluorescence assay; type: cell-based
Method in brief: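 U2OS plated 8,000 cells/well, transfected (Fugene) with FLAG-tagged wild-type SMYD2 construct. Compound from DMSO in media (final DMSO 0.2%), 24 h. Cells PFA-fixed, stained with anti-FLAG (1:800), polyclonal anti-monomethyl p53 K370 peptide antibody (1:1000) and DAPI, then imaged. IC50 from fluorescent intensity per cell for methylation; DAPI count gave the cell-count IC50.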

[5] = Intrinsic clearance in human liver microsomes; type: ADME, Microsome; conditions: read-out: CLH
[6] = target: T1, N-lysine methyltransferase SMYD2; assay: Ratio of IC50 for SMYD2 (unknown origin) to IC50 for inhibition of SMYD2 (unknown origin) expressed in human U2OS cells; type: cell-based
HCT-116 [7] = assay: Antiproliferative activity against human HCT-116 cells contains wild-type p53 gene assessed as reduction in cell viability at 0.03 to 30 uM incubated for 72 hrs by Alamar blue based assay; type: functional; conditions: dose 0.03-30 µM
Method in brief: (§1)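 Matched p53 wild-type/deficient pairs (HCT116 p53+/+ and p53-/-; RKO-neo and RKO-E6a) seeded in triplicate, attached overnight. Media replaced with DMSO control or compound media, 0.03 to 30 µM, 72 h. Viability read as fluorescence after AlamarBlue incubation. Triplicate in two separate experiments; mean ±SEM.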

HCT-116 [8] = assay: Antiproliferative activity against human HCT-116 cells deficient in p53 gene assessed as reduction in cell viability at 0.03 to 30 uM incubated for 72 hrs by Alamar blue based assay; type: functional; conditions: dose 0.03-30 µM; method in brief: as §1
RKO = assay: Antiproliferative activity against human RKO cells assessed as reduction in cell viability at 0.03 to 30 uM incubated for 72 hrs by Alamar blue based assay; type: functional; conditions: dose 0.03-30 µM; method in brief: as §1
RKOE6 = assay: Antiproliferative activity against human RKOE6 cells assessed as reduction in cell viability at 0.03 to 30 uM incubated for 72 hrs by Alamar blue based assay; type: functional; conditions: dose 0.03-30 µM; method in brief: as §1
[9] = target: T1, N-lysine methyltransferase SMYD2; assay: Binding affinity to SMYD2 (unknown origin) by ITC assay
Method in brief: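 Microcal ITC at 23 °C in 25 mM Tris pH 8.5, 50 mM NaCl, 2% DMSO. Cell held ~15 µM SMYD2; syringe 200 µM compound. Eight 4 µL injections gave a final compound:protein molar ratio of ~1.4:1.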

[10] = Distribution coefficient, logD of compound; type: physicochemical; conditions: octanol/water
[11] = Intrinsic clearance in human liver microsomes; conditions: read-out: CLH

T1 sequence (Q9NRG4 whole entry): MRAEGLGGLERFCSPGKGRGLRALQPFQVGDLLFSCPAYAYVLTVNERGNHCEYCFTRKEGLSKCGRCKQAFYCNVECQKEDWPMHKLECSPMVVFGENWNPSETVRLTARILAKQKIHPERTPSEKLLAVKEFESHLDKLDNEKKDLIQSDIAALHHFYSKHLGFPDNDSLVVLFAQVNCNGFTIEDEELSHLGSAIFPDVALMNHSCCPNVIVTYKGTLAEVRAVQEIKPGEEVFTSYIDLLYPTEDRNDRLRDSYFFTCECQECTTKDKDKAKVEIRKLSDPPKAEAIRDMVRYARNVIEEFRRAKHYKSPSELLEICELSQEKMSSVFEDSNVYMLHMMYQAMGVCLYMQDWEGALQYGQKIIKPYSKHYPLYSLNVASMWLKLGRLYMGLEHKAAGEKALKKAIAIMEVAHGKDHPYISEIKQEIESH

IC50 [1] [µM] | solubility at 24 h [2] [µM] | fraction unbound [3] | EC50 [4] [µM] | Compound | further results
12.1 |  |  |  | Cc1ccccc1-c1cc(C(=O)NCC(O)CN2CCCC2)c2cn[nH]c2n1 (stereo not drawn) | 
13.5 |  |  |  | Cc1ccccc1-c1cc(C(=O)NCCCN2CCCCC2)c2cn[nH]c2n1 | 
17.4 |  |  |  | Cc1ccccc1-c1cccc(C(=O)NCCCN2CCCC2)c1 | 
0.138 | 34 (≈ 20.1 µg/mL) | < 0.01 | 0.425 | N#Cc1cc(C(=O)NCCCN2CCCC2)cc(-c2ccccc2N2CCN(CCc3ccc(Cl)c(Cl)c3)CC2)c1 | IC50 [4]: 0.67 µM; microsomal CLint [5]: 73 µL/min/mg; Ratio IC50 [6]: > 2; Activity (HCT-116 [7]): Active; Activity (HCT-116 [8]): Active; Activity (RKO): Active; Activity (RKOE6): Active
0.062 | 923 (≈ 495 µg/mL) | 0.34 | 5.61 | O=C(NCCCN1CCCC1)c1ccnc(-c2ccccc2N2CCN(CCc3c[nH]c4ccccc34)CC2)c1 | 
 |  |  |  | NCC1(C(=O)Nc2ccc(Cl)cc2)CCN(c2ncnc3[nH]nc(C4CC4)c23)CC1 | Activity [9]: Active
> 61 |  |  |  | Cc1ccccc1-c1cc(C(=O)NCCCN(C)C)c2cn[nH]c2n1 | 
 |  |  |  | CCOc1cccc(C(=O)NC2CC3(CCNCC3)c3ccccc32)c1 (stereo not drawn) | Activity [9]: Active
0.039 | 915 (≈ 483 µg/mL) | 0.14 | 5.76 | COc1cccc(CNC2CCN(c3ccccc3-c3cncc(C(=O)NCCCN4CCCC4)c3)CC2)c1 | logD [10]: 1.9; microsomal CLint [11]: 28 µL/min/mg
> 83 |  |  |  | CNCCCNC(=O)c1cc(-c2ccccc2C)nc2[nH]ncc12 | 
0.017 | 858 (≈ 461 µg/mL) | 0.17 | 1.02 | O=C(NCCCN1CCCC1)c1cncc(-c2ccccc2N2CCN(CCc3c[nH]c4ccccc34)CC2)c1 | IC50 [4]: 2.43 µM; Ratio IC50 [6]: > 2; Activity (HCT-116 [7]): Active; Activity (HCT-116 [8]): Active; Activity (RKO): Active; Activity (RKOE6): Active
0.305 | > 1000 | 0.13 | 1.62 | O=C(NCCCN1CCCC1)c1ccnc(-c2ccccc2N2CCN(CCc3ccc(Cl)cc3)CC2)c1 | 
8.9 |  |  |  | Cc1ccccc1-c1cc(C(=O)NCCCN2CCCC2)c2c(C)n[nH]c2n1 | 
19.6 |  |  |  | Cc1ccccc1-c1cc(C(=O)NCCCN2CCC(N3CCCCC3)CC2)c2cn[nH]c2n1 | 
7.3 |  |  |  | Cc1ccccc1-c1cc(C#N)cc(C(=O)NCCCN2CCCC2)c1 | 
0.038 | 393 (≈ 223 µg/mL) | 0.011 | 0.45 | O=C(NCCCN1CCCC1)c1cncc(-c2ccccc2N2CCN(CCc3ccc(Cl)c(Cl)c3)CC2)c1 | 
22.1 |  |  |  | COc1cc(C(=O)NCCCN2CCCC2)cc(-c2ccccc2C)c1 | 
0.065 | 174 (≈ 106 µg/mL) | < 0.01 | 0.549 | O=C(NCCCN1CCCC1)c1cc(-c2ccccc2N2CCN(CCc3ccc(Cl)c(Cl)c3)CC2)nc2[nH]ncc12 | logD [10]: > 3.5; microsomal CLint [11]: > 300 µL/min/mg
0.012 | > 1000 | 0.11 | > 24 | O=C(NCCCN1CCCC1)c1cncc(-c2ccccc2OC2CN(CCc3ccc(Cl)c(Cl)c3)C2)c1 | logD [10]: 2.4; microsomal CLint [11]: 33.5 µL/min/mg
 |  |  |  | CCn1cncc1CN1CCc2[nH]c(=O)cc(-c3ccc(Cl)cc3)c2C1 | Activity [9]: Active
5.6 | > 1000 | 0.43 |  | Cc1ccccc1-c1cc(C(=O)NCCCN2CCCC2)c2cn[nH]c2n1 | Kd [9]: 1.73 µM; logD [10]: 1.19; microsomal CLint [11]: 92 µL/min/mg
8 |  |  |  | O=C(NCCCN1CCCC1)c1cc(-c2ccccc2Cl)nc2[nH]ncc12 | 
0.031 | 588 (≈ 315 µg/mL) | 0.023 | 1.21 | Cc1cccc(CCN2CCN(c3ccccc3-c3cc(C#N)cc(C(=O)NCCCN4CCCC4)c3)CC2)c1 | microsomal CLint [5]: 43 µL/min/mg

IC50 [1] [µM] | solubility at 24 h [2] [µM] | fraction unbound [3] | EC50 [4] [µM] | Compound | further results
0.44 | > 1000 | 0.41 | 1.22 | COc1cccc(CCN2CCN(c3ccccc3-c3cc(C(=O)NCCCN4CCCC4)ccn3)CC2)c1 | 
0.273 | 815 (≈ 429 µg/mL) | 0.1 | 3.5 | COc1cccc(CCN2CCN(c3ccccc3-c3cccc(C(=O)NCCCN4CCCC4)c3)CC2)c1 | microsomal CLint [5]: 36 µL/min/mg
0.028 | 396 (≈ 222 µg/mL) | 0.038 | 0.27 | N#Cc1cc(C(=O)NCCCN2CCCC2)cc(-c2ccccc2N2CCN(CCc3c[nH]c4ccccc34)CC2)c1 | microsomal CLint [5]: 21 µL/min/mg
0.339 | 851 (≈ 423 µg/mL) | 0.08 | 4.91 | O=C(NCCCN1CCCC1)c1cccc(-c2ccccc2N2CCN(CCc3ccccc3)CC2)c1 | microsomal CLint [5]: 30 µL/min/mg
1.05 | > 1000 | 0.34 | 2.44 | COc1ccc(CCN2CCN(c3ccccc3-c3cc(C(=O)NCCCN4CCCC4)ccn3)CC2)cc1 | 
13.3 |  |  |  | Cc1ccccc1-c1cc(C(=O)NCCCN2CCCC2)c2c(C3CC3)n[nH]c2n1 | 
0.211 | 722 (≈ 369 µg/mL) | 0.053 | 4.14 | Cc1cccc(CCN2CCN(c3ccccc3-c3cccc(C(=O)NCCCN4CCCC4)c3)CC2)c1 | microsomal CLint [5]: 35 µL/min/mg
9.9 |  |  |  | COc1cc(C(=O)NCCCN2CCCC2)cc(-c2ccccc2C)n1 | 
17.7 |  |  |  | CNc1cc(C(=O)NCCCN2CCCC2)cc(-c2ccccc2C)n1 | 
0.114 | 332 (≈ 176 µg/mL) | 0.012 | 3.12 | O=C(NCCCN1CCCC1)c1cccc(-c2ccccc2N2CCN(CCc3ccc(Cl)cc3)CC2)c1 | microsomal CLint [5]: 30 µL/min/mg
16.9 |  |  |  | Cc1ccccc1-c1cc(C(=O)N2CCC(N3CCCCC3)CC2)c2cn[nH]c2n1 | 
7.3 |  |  |  | CN(CCCN1CCCC1)C(=O)c1cc(-c2ccccc2Br)nc2[nH]ncc12 | 
0.059 | 602 (≈ 332 µg/mL) | 0.073 | 2.69 | COc1cccc(CCN2CCN(c3ccccc3-c3cc(C#N)cc(C(=O)NCCCN4CCCC4)c3)CC2)c1 | microsomal CLint [5]: 74 µL/min/mg
41.3 |  |  |  | Cc1ccccc1-c1cc(C(=O)NCCCN2CCOCC2)c2cn[nH]c2n1 | 
16.8 |  |  |  | O=C(NCCCN1CCCC1)c1cc(-c2ccccc2F)nc2[nH]ncc12 | 
8.8 |  |  |  | Cc1ccccc1-c1cc(C(=O)NCCCN2CCCC2)ccn1 | 
3.6 |  |  |  | Cc1ccccc1-c1cc(C(=O)NCC(Cc2ccccc2)CN2CCCC2)c2cn[nH]c2n1 (stereo not drawn) | 
0.12 | 790 (≈ 448 µg/mL) | 0.014 | 5.57 | O=C(NCCCN1CCCC1)c1ccnc(-c2ccccc2N2CCN(CCc3ccc(Cl)c(Cl)c3)CC2)c1 | 
0.165 | 34 (≈ 19.2 µg/mL) | < 0.01 | 3.23 | O=C(NCCCN1CCCC1)c1cccc(-c2ccccc2N2CCN(CCc3ccc(Cl)c(Cl)c3)CC2)c1 | microsomal CLint [5]: 68 µL/min/mg
0.041 | 246 (≈ 132 µg/mL) | 0.033 | 3.46 | O=C(NCCCN1CCCC1)c1cccc(-c2ccccc2N2CCN(CCc3c[nH]c4ccccc34)CC2)c1 | microsomal CLint [5]: 16 µL/min/mg
14.5 |  |  |  | COc1ccccc1-c1cc(C(=O)NCCCN2CCCC2)c2cn[nH]c2n1 | 
8.4 |  |  |  | CCc1ccccc1-c1cc(C(=O)NCCCN2CCCC2)c2cn[nH]c2n1 | 
